{"source": "ChEMBL document CHEMBL4732146", "about": "“Nitric oxide-donating and reactive oxygen species-responsive prochelators based on 8-hydroxyquinoline as anticancer agents” (Eur J Med Chem, 2021)", "key": {"[1]": {"assay": "Stability of compound in pH 5 PBS buffer assessed as parent compound remaining measured after 24 hrs by RP-HPLC analysis", "format": "physicochemical", "conditions": "read-out: Stabilty", "summary_of_the_method": "(§1)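 Compound (1 µM) stirred at 37 °C either in PBS (pH 5.0, 7.4 or 10.0) containing 5% DMSO or in DMEM with 10% FBS. Aliquots were analysed by RP-HPLC (0.1% TFA water/methanol gradient, 256 nm) for remaining intact compound, up to 24 h.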"}, "SW1990 [2]": {"test_system": "SW1990", "assay": "Induction of apoptosis in human SW1990 cells assessed as decrease in Bcl-2 expression at 8 to 12 uM measured after 24 hrs by Western blot analysis", "format": "functional, cell-based", "conditions": "dose 8-12 µM", "summary_of_the_method": "(§2)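 SW1990 cells seeded 5 × 10⁵ per well and grown 24 h at 37 °C, then treated 24 h. Lysates quantified by BCA, resolved by SDS-PAGE and transferred to nitrocellulose. Blocked in 5% milk, probed overnight at 4 °C for cleaved caspase-3, cleaved caspase-9, Bax and Bcl-2, then HRP secondary 2 h. ECL detection.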"}, "[3]": {"assay": "Stability of compound in pH 7.4 PBS buffer assessed as parent compound remaining measured after 24 hrs by RP-HPLC analysis", "format": "physicochemical", "conditions": "read-out: Stabilty", "summary_of_the_method": "as §1"}, "SW1990 [4]": {"test_system": "SW1990", "assay": "Induction of apoptosis in human SW1990 cells assessed as increase in cleaved caspase-3 expression at 8 to 12 uM measured after 24 hrs by Western blot analysis", "format": "functional, cell-based", "conditions": "dose 8-12 µM", "summary_of_the_method": "as §2"}, "SW1990 [5]": {"test_system": "SW1990", "assay": "Cytotoxicity against human SW1990 cells assessed as reduction in cell viability at 10 to 20 uM measured after 48 hrs in presence of ROS quencher NAC by MTT assay", "format": "functional, cell-based", "conditions": "dose 10-20 µM", "summary_of_the_method": "(§3)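 SW1990 cells pretreated 1 h at 37 °C with 20 mM NAC or 50 µM carboxy-PTIO, then treated 48 h with compound at 10 or 20 µM. Percent cell death by MTT (A490). Mean ± SD, n = 3.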"}, "[6]": {"assay": "Prodrug activation in OH at 100 uM measured after 1 hr by RP-HPLC analysis", "summary_of_the_method": "(§4)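 Compound (100 µM) incubated at 37 °C for 1 h with one of: ROS species (1 mM), NO solution (1 mM), GSH (200 µM), CuCl₂ (10 µM) or FeCl₃ (10 µM). Percent decomposed was determined by RP-HPLC (ODS column, 0.1% TFA water/methanol gradient, 1 mL/min, 256 nm).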"}, "[7]": {"assay": "Stability of compound in presence of Cu2+ at 100 uM measured after 1 hr by RP-HPLC analysis", "format": "physicochemical", "summary_of_the_method": "as §4"}, "SW1990 [8]": {"test_system": "SW1990", "assay": "Induction of apoptosis in human SW1990 cells at 12 uM measured after 24 hrs in presence of NO scavenger Carboxyl-PTIO by Annexin V-FITC/propidium iodide staining based flow cytometry", "format": "functional, cell-based", "summary_of_the_method": "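SW1990 cells seeded 5 × 10⁵ per well and grown 24 h, then treated 24 h at 8 or 12 µM. Optional 1 h pretreatment with 20 mM NAC or 50 µM carboxyl-PTIO before 12 µM treatment. Cells stained with annexin V-FITC 15 min and PI 5 min at room temperature in the dark, then analysed by flow cytometry. Mean ± SD, n = 3.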"}, "[9]": {"assay": "Metal chelating activity assessed as compound-Cu2+ complex formation by measuring intracellular HO level in human SW1990 cells at 10 uM measured after 1 hr in presence of CuCl2 and HO radical scavenger tempol by HO probe based confocal laser scanning microscopic analysis", "format": "cell-based", "summary_of_the_method": "(§5)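 SW1990 cells at 80% confluence were loaded with 20 µM HO· probe at 37 °C for 30 min and rinsed. They then received 50 µM CuCl₂, followed by 10 µM compound for 1 h. For the scavenger arm, 1 mM tempol was given for 30 min before CuCl₂. CLSM imaging at λex 570 / λem 650 nm gave mean intensity; n = 3.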"}, "[10]": {"assay": "Prodrug activation in peroxynitrite ONOO- assessed as drug decomposition at 100 uM measured after 1 hr by RP-HPLC analysis", "summary_of_the_method": "as §4"}, "SW1990 [11]": {"test_system": "SW1990", "assay": "Cytotoxicity against human SW1990 cells assessed as reduction in cell viability measured after 48 hrs in presence of CuCl2 by MTT assay", "format": "functional, cell-based", "conditions": "SW1990, 48 h", "summary_of_the_method": "(§6)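 Cells seeded 6 × 10⁴ per well, cultured 24 h at 37 °C under 5% CO₂, then exposed to compound for 48 h, with or without 50 µM CuCl₂ or FeCl₃ co-incubation. MTT added for 4 h at 37 °C, formazan dissolved in DMSO, A490 read. IC50 reported as mean (SD), n = 3.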"}, "[12]": {"assay": "Cytotoxicity against human RWPE2 cells assessed as reduction in cell viability measured after 48 hrs by MTT assay", "format": "cell-based", "conditions": "RWPE2, 48 h", "summary_of_the_method": "as §6"}, "SW1990 [13]": {"test_system": "SW1990", "assay": "Cytotoxicity against human SW1990 cells assessed as reduction in cell viability measured after 48 hrs by MTT assay", "format": "functional, cell-based", "conditions": "SW1990, 48 h", "summary_of_the_method": "as §6"}, "[14]": {"assay": "Prodrug activation in tBuO at 100 uM measured after 1 hr by RP-HPLC analysis", "summary_of_the_method": "as §4"}, "[15]": {"assay": "Metal chelating activity assessed as compound-Cu2+ complex formation by measuring intracellular HO level in human SW1990 cells at 10 uM measured after 1 hr in presence of CuCl2 by HO probe based confocal laser scanning microscopic analysis", "format": "cell-based", "summary_of_the_method": "as §5"}, "[16]": {"assay": "Drug metabolism in human SW1990 cells assessed as nitric oxide release at 8 to 12 uM measured after 24 hrs by DAF-FM DA probe based flow cytometry", "format": "ADME, cell-based", "conditions": "sw1990, 24 h, dose 8-12 µM", "summary_of_the_method": "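SW1990 cells at 80% confluence loaded with 5 µM DAF-FM DA for 20 min at 37 °C, rinsed, then incubated with compound. Optional 1 h pretreatment with 50 µM carboxyl-PTIO before 12 µM treatment. Fluorescence read by flow cytometry (ex 495 / em 515 nm). Mean ± SD, n = 3.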"}, "[17]": {"assay": "Prodrug activation in ClO- at 100 uM measured after 1 hr by RP-HPLC analysis", "summary_of_the_method": "as §4"}, "SW1990 [18]": {"test_system": "SW1990", "assay": "Antitumor activity against human SW1990 cells xenografted in Balb/c nude mouse assessed as tumor size at 20 mg/kg, iv administered every 3 days measured after 21 days (reference value: 1.23 +/- 0.25 cm3)", "format": "functional", "conditions": "time 21 day", "summary_of_the_method": "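Male BALB/c nude mice, 3–5 weeks old, given 1 × 10⁷ SW1990 cells subcutaneously; when tumors reached about 65 mm³, randomised to groups of eight. Saline vehicle control, dosing intravenously every three days. Tumor size monitored every two days for three weeks; tumors dissected at sacrifice on day 21, volume = d² × D/2 (d smallest, D largest diameter). Mean ± SD.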"}, "SW1990 [19]": {"test_system": "SW1990", "assay": "Cytotoxicity against human SW1990 cells assessed as reduction in cell viability at 10 to 20 uM measured after 48 hrs in presence of NO scavenger Carboxyl-PTIO by MTT assay", "format": "functional, cell-based", "conditions": "dose 10-20 µM", "summary_of_the_method": "as §3"}, "PANC-1": {"test_system": "PANC-1", "assay": "Cytotoxicity against human PANC-1 cells assessed as reduction in cell viability measured after 48 hrs in presence of CuCl2 by MTT assay", "format": "functional, cell-based", "conditions": "PANC-1, 48 h", "summary_of_the_method": "as §6"}, "SW1990 [20]": {"test_system": "SW1990", "assay": "Induction of apoptosis in human SW1990 cells assessed as increase in cleaved caspase-9 expression at 8 to 12 uM measured after 24 hrs by Western blot analysis", "format": "functional, cell-based", "conditions": "dose 8-12 µM", "summary_of_the_method": "as §2"}}, "note": "The source made the active and inactive calls. No cut-off for these calls is given here."}
{"smiles": "O=C(NCCCOc1no[n+]([O-])c1S(=O)(=O)c1ccccc1)c1ccc2cccc(OCc3ccc(B(O)O)cc3)c2n1", "values": [{"measurement": "remaining at 24 h", "setting": "[1]", "result": "> 80", "unit": "%"}, {"measurement": "Activity", "setting": "SW1990 [2]", "result": "Active"}, {"measurement": "remaining at 24 h", "setting": "[3]", "result": "> 80", "unit": "%"}, {"measurement": "Activity", "setting": "SW1990 [4]", "result": "Active"}, {"measurement": "Activity", "setting": "SW1990 [5]", "result": "inactive"}, {"measurement": "Drug metabolism", "setting": "[6]", "result": "Metabolite_Notdetected"}, {"measurement": "Stabilty", "setting": "[7]", "result": "Stable"}, {"measurement": "Activity", "setting": "SW1990 [8]", "result": "inactive"}, {"measurement": "Activity", "setting": "[9]", "result": "inactive"}, {"measurement": "Drug degradation", "setting": "[10]", "result": 20.8, "unit": "%"}, {"measurement": "IC50", "setting": "SW1990 [11]", "result": 1200, "unit": "nM"}, {"measurement": "IC50", "setting": "[12]", "result": 35.6, "unit": "µM"}, {"measurement": "IC50", "setting": "SW1990 [13]", "result": 8.83, "unit": "µM"}, {"measurement": "Drug metabolism", "setting": "[14]", "result": "Metabolite_Notdetected"}, {"measurement": "Activity", "setting": "[15]", "result": "Active"}, {"measurement": "Drug metabolism", "setting": "[16]", "result": "Metabolite_Detected"}, {"measurement": "Drug metabolism", "setting": "[17]", "result": "Metabolite_Notdetected"}, {"measurement": "Activity", "setting": "SW1990 [18]", "result": 0.47, "unit": "cm3"}, {"measurement": "Activity", "setting": "SW1990 [19]", "result": "inactive"}, {"measurement": "IC50", "setting": "PANC-1", "result": 1690, "unit": "nM"}, {"measurement": "Activity", "setting": "SW1990 [20]", "result": "Active"}]}
